Beta2AR agonist: activates human beta-2 adrenergic receptor causing internalization; Am2.2-beta2AR cells, FAP receptor internalization, flow cytometry; response, % (concentration not given with the values); actives 0.43% (n = 340,000);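 active = response above a set limit, near 3 SD of response in nonfluorescent compounds, cut at about 42% in these data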
Target sequence (P07550 whole entry, looked up): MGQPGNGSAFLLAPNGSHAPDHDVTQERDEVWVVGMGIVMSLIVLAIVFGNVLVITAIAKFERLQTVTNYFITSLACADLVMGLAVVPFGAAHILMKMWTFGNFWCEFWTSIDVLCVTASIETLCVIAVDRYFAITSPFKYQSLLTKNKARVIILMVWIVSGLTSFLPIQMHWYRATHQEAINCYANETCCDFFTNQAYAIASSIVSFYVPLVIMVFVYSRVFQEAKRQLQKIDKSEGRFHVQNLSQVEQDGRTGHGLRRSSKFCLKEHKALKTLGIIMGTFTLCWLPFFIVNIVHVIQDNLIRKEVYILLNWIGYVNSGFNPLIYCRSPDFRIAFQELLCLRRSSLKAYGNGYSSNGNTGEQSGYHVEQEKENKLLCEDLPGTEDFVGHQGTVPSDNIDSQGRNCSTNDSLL
V-ATPase pHluor: yeast V-ATPase proton transport regulation by pHLuorin; S. cerevisiae, pHLuorin cytosolic pH fluorescence; response, % at 10 µM; actives 0.37% (n = 350,000); in the data active = response mostly above about 7.3%, no sharp cut-off; inactive = mostly below about 5.4%; also: actives read high
rCAG binder: binds r(CAG) RNA repeats; r(CAG) RNA repeat, TO-PRO-1 dye displacement fluorescence; inhibition, % at 3 µM; actives 1.3% (n = 370,000);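 active = inhibition above the plate cutoff, the mean of all test compounds on that plate plus 3 SD, cut at about 35% in these data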;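 also: 0% = DMSO alone and 100% = 100 µM mitoxantrone as full dye displacement; higher means more dye released from RNA so lower well fluorescence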
Exocytosis inh: blocks lytic granule exocytosis | TALL-104 LAMP-1 surface exposure, flow cytometry; cells stimulated with thapsigargin and PMA | AID 651702 | inhibition, % at 10 µM | actives 0.66% (n = 360,000);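 active = inhibition above about 55%, limit read from the data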
T cell HTS: T cell immune modulation candidate | response (vesicle binding), % at 7 µM | AID 2052 | 2C CD8+ T cell-vesicle binding, flow cytometry; active compounds read low | actives 0.068% (n = 330,000);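 active = response, share of CD8 T cells binding vesicles, and their 90th percentile fluorescence all below set limits, cut at about 80% in these data, passing the limit was not always enough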;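 also: values below 100% mean blocked vesicle binding to the CD8+ T cells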
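Read-out – percent CD8+ FL2 mean versus row control · System – murine 2C transgenic CD8+ T lymphocytes · Times – 1.5 h cell–vesicle binding at 37 °C, then 20 min icy labelling · Control set – naked vesicles low, QL9 vesicles with vehicle high · Detection – cytometric PE anti-B7-1 and Alexa647 anti-CD8 signals after 1% paraformaldehyde fixation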
MPTP inh: permeability transition pore inhibition; inhibition, % at 10 µM; actives 1.4% (n = 360,000); isolated mouse mitochondria, Ca2+ swelling absorbance, 30 min;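 active = inhibition of 50% or more, scaled per plate between neutral and stimulator controls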;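 also: 0% = DMSO wells given calcium and 100% = 1 mM EGTA wells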
V-ATPase pH SP: modulates yeast V-ATPase proton transport | shares compounds with V-ATPase pHluor | S. cerevisiae pHLuorin cytosolic pH | response, % at 10 µM | actives 2% (n = 980); in the data active = response above about 24%;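 also: plate controls were vehicle wells for no effect and positive control wells for full effect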
Rh123 counter: Rhodamine 123 counter-screen of mitochondrial pore hits | isolated mitochondria, membrane potential, Rhodamine 123 fluorescence | inhibition, % at 10 µM | actives 78% (n = 5,000) | shares compounds with MPTP inh; in the data active = inhibition above about 22%;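 also: 0% = DMSO vehicle and 100% = positive control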
MPTP abs DR: MPTP inhibition, dose response swelling confirmation. isolated mitochondria swelling, absorbance. shares compounds with MPTP inh. actives 58% (n = 780). IC50, µM; in the data active = IC50 below about 20 µM
MPTP counter DR: counter-screen for mitochondrial permeability transition pore inhibitors, dose response. shares compounds with MPTP inh. isolated mitochondria counterscreen, fluorescence read-out. IC50, µM. actives 49% (n = 780). AID 651564; in the data active = IC50 below about 80 µM
Granule exo CP1: blocks lytic granule exocytosis | inhibition, % at 10 µM | actives 11% (n = 1,500) | TALL-104 cells, LAMP-1 externalization, flow cytometry; stimulated with PMA plus thapsigargin | shares compounds with Exocytosis inh; in the data active = inhibition above about 60%;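 also: 0% = stimulated vehicle wells and 100% = unstimulated wells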
rCAG binder conf: r(CAG) RNA repeat binding, confirmation; shares compounds with rCAG binder; TO-PRO-1 dye displacement fluorescence; inhibition, % at 3 µM; actives 70% (n = 4,300);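 active = inhibition above a per-plate cutoff, the mean inhibition of sample wells plus 3 SD, cut at about 35% in these data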;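 also: loss of TO-PRO-1 fluorescence as compound displaces dye from 1x1 AA loop RNA; 0% = DMSO only wells and 100% = 100 µM mitoxantrone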
dCAG dye counter: disrupts DNA CAG TO-PRO-1 complex, flagging rCAG hits | inhibition, % at 3 µM | d(CAG) DNA oligo TO-PRO-1 dye displacement, fluorescence | actives 94% (n = 4,300) | shares compounds with rCAG binder;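 active = inhibition above its plate's cutoff, the mean test-well inhibition plus 3 SD, cut at about 4.8% in these data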;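 also: 0% = DNA dye mix with DMSO and 100% = 100 µM mitoxantrone; hits displace the dye from DNA and so lower well fluorescence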
Starred values were filed as active, the others as inactive; i = inactive; / = no result given. Sampled rows, rich in hits. Any-hit rate of the full collection: about 3.8%.

SMILES	Beta2AR agonist	V-ATPase pHluor	rCAG binder	Exocytosis inh	T cell HTS	MPTP inh	Rh123 counter	others
CCOC(=O)N=Nc1c(O)n(CC(=O)OC)c2ccccc12	1.6	5.4	1.2	-2.7	235.2	0.4	/	V-ATPase pH SP=1.9
CCOc1ccc(-c2cc(C(C)=O)c3n(c2=O)CCC3)cc1	/	/	4.1	/	/	/	/
O=C(c1ccc(Cl)c(Cl)c1)N1CCC(Oc2cccnc2)CC1	/	/	-0.2	/	/	/	/
COc1ccc2nc3cc(Cl)ccc3c(Nc3cc(C(C)C)c(O)cc3C)c2c1	34.5	2.7	16.2	61.9*	580.7	84.4*	109.4*	Granule exo CP1=54.4
CCN(CC)C(=O)CN1C(=O)C2CCCCN2C(=O)c2ccccc21 (stereo not drawn)	/	/	6.0	/	/	/	/
CC1CCCC(NC(=S)Nc2cccc(S(=O)(=O)N(C)C)c2)C1C (stereo not drawn)	6.7	8.2*	4.6	-3.0	145.9	72.8*	92.0*	V-ATPase pH SP=5.4
COC(=O)c1c(NC(=O)c2nc3ccccc3s2)sc2c1CC(C)(C)NC2(C)C	-5.4	-1.1	5.8	67.2*	835.5	60.3*	-9.0	MPTP abs DR=i;MPTP counter DR=>80;Granule exo CP1=85.2*
O=C(C=Cc1ccc(O)c(O)c1)NCC(=O)NC(Cc1ccccc1)C(=O)O (stereo not drawn)	/	/	2.2	/	/	/	/
C[C@H]1Cn2nncc2Cn2c3ccccc3c(=O)n21	/	/	2.5	/	/	/	/
Cc1snc(S(=O)(=O)/C(C#N)=N/Nc2cccc(C(F)(F)F)c2)c1C#N	3.4	24.6*	/	10.0	236.9	103.8*	89.8*	V-ATPase pH SP=-4.0
CCc1ccc(CCNC(=O)OCCCN2CCC3(CCC(C)CC3)C2=O)cc1 (stereo not drawn)	/	/	-0.4	/	/	/	/
COc1cc(-c2coc3c(C(=O)NCc4ccc(OC)c(OC)c4)cccc23)ccc1O	/	/	9.4	66.1*	/	73.0*	58.3*	Granule exo CP1=91.6*
CCOc1ccc(C(=O)Nc2nnc(S(=O)(=O)Nc3ccccc3C)s2)cc1	-1.8	-6.1	30.6	-5.5	525.6	-2.0	/
Cc1ccc2nc(-c3ccc(N4C(=O)CC(N5CCN(CCO)CC5)C4=O)cc3)sc2c1 (stereo not drawn)	33.9	6.5	1.0	66.3*	343.4	94.5*	-5.9	MPTP abs DR=18.6*;MPTP counter DR=>80;Granule exo CP1=62.1*
CC1(C)C2CCC1(C)C(OC(=O)c1ccccc1C(=O)O)C2 (stereo not drawn)	4.5	2.9	4.4	-1.2	101.1	0.3	/
O=C1c2cccc3cccc(c23)C(=O)N1CC1CCN(CC(O)COc2ccc3ccccc3c2)CC1 (stereo not drawn)	81.9*	-3.7	11.5	58.0*	i	89.2*	99.1*	Granule exo CP1=39.9
COc1ccc2ccccc2c1/C=N/Nc1ccc(Cl)c(C(=O)O)c1	-0.6	-3.8	18.2	4.8	348.9	1.7	/
CCOC(=O)Cn1c(=O)n(CC(=O)OCC)c2ccccc21	0.2	1.7	-2.5	-1.4	245.9	0.7	/	V-ATPase pH SP=-2.0
Clc1ccccc1OCCCOc1cccc2cccnc12	-2.9	11.8*	-5.0	88.0*	352.1	-0.2	/	V-ATPase pH SP=19.6;Granule exo CP1=-12.2
O=c1c2ccccc2sn1-c1ccc(Cl)cc1	/	0.4	2.2	79.2*	/	12.9	/	V-ATPase pH SP=-22.7;Granule exo CP1=103.8*
CCN(Cc1ccccc1)CC(O)COC(c1ccc(OC)cc1)c1ccc(OC)cc1 (stereo not drawn)	0.8	1.5	6.5	65.5*	176.1	79.3*	0.1	MPTP abs DR=>100;MPTP counter DR=54.3*;Granule exo CP1=-11.3
O=[N+]([O-])c1ccc2nc(/C=C/c3ccc(Cl)cc3)[nH]c2c1	20.8	-2.0	17.7	91.1*	i	90.0*	80.1*	Granule exo CP1=88.5*
O=C(NCc1cccnc1)c1nn2cccnc2c1Cl	-0.3	-4.1	-1.8	0.3	217.8	-0.1	/
O=C(NCc1cccc(C(F)(F)F)c1)c1cccc(S(=O)(=O)NCc2ccccc2)c1	16.5	0.5	2.4	21.3	445.1	60.0*	71.2*
O=C(Nc1ccc(Cl)c(Cl)c1)Nc1nnc(CSc2ccccc2)s1	11.9	8.2	9.9	-0.7	146.1	75.4*	39.8*
SMILES	Beta2AR agonist	V-ATPase pHluor	rCAG binder	Exocytosis inh	T cell HTS	MPTP inh	Rh123 counter	others
CC1CCC2(CC1)CCN(CCCOC(=O)Nc1cccc(F)c1)C2=O (stereo not drawn)	/	/	-2.8	/	/	/	/
O=[N+]([O-])c1ccc(OC2OCC(O)C(O)C2O)cc1 (stereo not drawn)	/	/	0.0	/	/	/	/
CC1CCCN(CCC(=O)c2ccc(Br)cc2)C1 (stereo not drawn)	-5.6	8.8*	1.4	3.3	321.0	114.1*	5.3	V-ATPase pH SP=15.9;MPTP abs DR=5.67*;MPTP counter DR=>80
O=C(NC1CCCCN(Cc2cccc(C(F)(F)F)c2)C1=O)c1ccc(Cl)c(Cl)c1 (stereo not drawn)	/	/	0.4	/	/	/	/
COc1cc(/C=C2\SC(=S)N(NC(=O)c3ccc(O)c(OC)c3)C2=O)ccc1O	-43.5	-0.1	23.5	20.3	334.3	18.9	/
Cc1ccc(F)c(NC(=O)/C(C#N)=C(\O)c2ccc(C(C)(C)C)cc2)c1	17.4	16.4*	88.6*	5.5	413.3	83.0*	71.0*	V-ATPase pH SP=2.5;rCAG binder conf=89.8*;dCAG dye counter=60.5*
O=C1OC(c2ccccc2)(c2cc(Br)ccc2O)c2ccccc21 (stereo not drawn)	14.9	-0.9	10.7	102.6*	/	75.7*	97.0*	Granule exo CP1=98.7*
CCOC(=O)[C@]12CCCC=C1N(Cc1ccc(OC)cc1)C(=O)[C@@H]2CC(=O)NCC12CC3CC(CC(C3)C1)C2	/	/	4.1	/	/	/	/
N#C/C(=C\c1cc(Cl)cc(Cl)c1O)C(=O)NC1CCCCC1	3.1	15.3*	30.6	0.0	207.7	60.8*	67.5*	V-ATPase pH SP=1.4
Cc1nn(-c2ccccc2Cl)c(Cl)c1/C=N/Nc1cccc(C(=O)O)c1	-3.9	2.8	18.8	2.8	457.9	0.4	/
COC(=O)Cn1c(=O)c(C)nc2ccccc21	4.0	-1.6	-2.5	4.3	328.7	0.7	/	V-ATPase pH SP=-3.0
O=C(CSc1ccccn1)Nc1ccc2c(c1)OCO2	5.6	-0.7	0.6	-5.5	351.3	2.4	/
Cc1cccc(S(=O)(=O)NC(=O)C2(C)CCN2C(=O)C2(c3ccc(Cl)cc3)CC2)c1 (stereo not drawn)	/	/	31.7	2.8	/	0.8	/

Screens as filed in PubChem BioAssay.
